{
  "source": "the EternaBench riboswitch data",
  "tested_on": "MS2 coat protein",
  "assay": "apparent Kd, MS2 coat protein; higher = weaker binding; RNA-MaP array; tryptophan 2.4 mM where present",
  "procedure,_shortened": "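Binding was read on Illumina sequencing-chip clusters where stalled E. coli RNA polymerase had transcribed each design. A titration of SNAP-549-labelled MS2 coat protein began at 0.7 or 1.5 nM and doubled to 3 µM, once without ligand and once with constant ligand, in 100 mM Tris-HCl pH 7.5, 80 mM KCl, 4 mM MgCl2, BSA, DTT, yeast tRNA and Tween-20. The apparent Kd is the median of filtered per-cluster binding-curve fits, based on green signal normalised to red-channel RNA signal and control-cluster median Fmax.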",
  "key": {"[1]": {"details": "designed as: OFF switch for tryptophan, no ligand"}, "[2]": {"details": "ligand present: tryptophan, designed as: OFF switch for tryptophan"}, "[3]": {"details": "designed as: ON switch for tryptophan, no ligand"}, "[4]": {"details": "ligand present: tryptophan, designed as: ON switch for tryptophan"}},
  "data": [
    {"sequence": "CCUAUGCAGUCGGCCGCCACUGAACAUGAGGAUCACCCAUGUAUAUAAAGAUCCUGAUAUAAUAACAGGACCGGGACUGUAUAGG", "values": [
      {"measurement": "apparent Kd", "setting": "[1]", "result": 59.7, "unit": "nM"},
      {"measurement": "apparent Kd", "setting": "[2]", "result": 157, "unit": "nM"}
    ]},
    {"sequence": "CCAUUGAUGACGGCCGCCACUGUCUACAUGAGGAUCACCCAUGUAUAGCAGGGUGGACCUAUGGACAGGACCGGGUCACUUGUCC", "values": [
      {"measurement": "apparent Kd", "setting": "[1]", "result": 11, "unit": "nM"},
      {"measurement": "apparent Kd", "setting": "[2]", "result": 12.3, "unit": "nM"}
    ]},
    {"sequence": "AAUGUAUGCCACAUGAGGAUCACCCAUGUGCGAGGACCGGUACGGCCGCCACUCGGUCGGUGGUUAAUGAAGAUAUACAAUAAUG", "values": [
      {"measurement": "apparent Kd", "setting": "[1]", "result": 11.5, "unit": "nM"},
      {"measurement": "apparent Kd", "setting": "[2]", "result": 15.5, "unit": "nM"}
    ]},
    {"sequence": "UUGCCCAGUACGGCCGCCACUGUGUGCAGGGAACCCAGGUCCACAUGAGGAUCACCCAUGUACAGCAGGACCGGGUACUUGCAAU", "values": [
      {"measurement": "apparent Kd", "setting": "[1]", "result": 9.03, "unit": "nM"},
      {"measurement": "apparent Kd", "setting": "[2]", "result": 11.7, "unit": "nM"}
    ]},
    {"sequence": "CCUAUGCAGUCGGCCGCCACUGAUAAAGUUAUCUUUACCUCAGAAACAUGAGGAUCACCCAUGUACAGGACCGGGACUGUAUAGG", "values": [
      {"measurement": "apparent Kd", "setting": "[1]", "result": 12.7, "unit": "nM"},
      {"measurement": "apparent Kd", "setting": "[2]", "result": 19.8, "unit": "nM"}
    ]},
    {"sequence": "ACACAUGAGGAUCACCCAUGUUGAGGAACACGAGGACCGGUACGGCCGCCACUCGACACAUGAGGAUCACCCAUGUGAUCACCCA", "values": [
      {"measurement": "apparent Kd", "setting": "[3]", "result": 141, "unit": "nM"},
      {"measurement": "apparent Kd", "setting": "[4]", "result": 169, "unit": "nM"}
    ]},
    {"sequence": "GUCUUGGGAUCGGCCGCCACUACAUGAGGAUCACCCAUGUGGACAAAUAGGGUUUUUAAGCUCGGUAGGACCGGGAUUCGGACAU", "values": [
      {"measurement": "apparent Kd", "setting": "[1]", "result": 12.9, "unit": "nM"},
      {"measurement": "apparent Kd", "setting": "[2]", "result": 56.9, "unit": "nM"}
    ]},
    {"sequence": "GGUAUGUAUUCGGAAACGAAUGCAUACCAACGAGGACCGGUACGGCCGCCACUCGGCCGUGAUCAACAUGAGGAUCACCCAUGUA", "values": [
      {"measurement": "apparent Kd", "setting": "[1]", "result": 15.8, "unit": "nM"},
      {"measurement": "apparent Kd", "setting": "[2]", "result": 26.8, "unit": "nM"}
    ]},
    {"sequence": "AAUCAUGAAAACAUGACAUGAGGAUCACUCCGAGGACCGGUACGGCCGCCACUCGCGAGGAGGCGGACAUGAGGAUCACCCAUGU", "values": [
      {"measurement": "apparent Kd", "setting": "[3]", "result": 254, "unit": "nM"},
      {"measurement": "apparent Kd", "setting": "[4]", "result": 66.3, "unit": "nM"}
    ]},
    {"sequence": "GGUUACUCUACGGCCGCCACUGUAAUGUAAAGAUUCCUGUACAUGACAUGAGGAUCACCCAUGUGCAGGACCGGGUAGUGUAACC", "values": [
      {"measurement": "apparent Kd", "setting": "[3]", "result": 194, "unit": "nM"},
      {"measurement": "apparent Kd", "setting": "[4]", "result": 52.6, "unit": "nM"}
    ]},
    {"sequence": "AUGGAGACCUCGGCCGCCACUCUCCAUGAGGAUCUCCCAUGUAACAUGAGGAUCACCCAUGUACUGAGGACCGGGAGGUCCUUGA", "values": [
      {"measurement": "apparent Kd", "setting": "[3]", "result": 9.9, "unit": "nM"},
      {"measurement": "apparent Kd", "setting": "[4]", "result": 10.8, "unit": "nM"}
    ]},
    {"sequence": "UAUUAUCAGUCGGCCGCCACUGACACAUGAGGAUCACCCAUGUAAUUUGGGUUAUAUAUAAAUUACAGGACCGGGACAAAUGCUA", "values": [
      {"measurement": "apparent Kd", "setting": "[1]", "result": 341, "unit": "nM"},
      {"measurement": "apparent Kd", "setting": "[2]", "result": 280, "unit": "nM"}
    ]},
    {"sequence": "UGGGUACCGACGGCCGCCACUGACUAUAGACAUGAGGAUCACCCAUGUAGAGAUCCUAGACUACCCAGGACCGGGUCUGGUGCUA", "values": [
      {"measurement": "apparent Kd", "setting": "[1]", "result": 124, "unit": "nM"},
      {"measurement": "apparent Kd", "setting": "[2]", "result": 220, "unit": "nM"}
    ]},
    {"sequence": "UGUAUUGGAAACAGUACUAGUGAUCCGGUCCGAGGACCGGUACGGCCGCCACUCGAUAUAAAUAAACAUGAGGAUCACCCAUGUA", "values": [
      {"measurement": "apparent Kd", "setting": "[1]", "result": 14.9, "unit": "nM"},
      {"measurement": "apparent Kd", "setting": "[2]", "result": 29.8, "unit": "nM"}
    ]},
    {"sequence": "AUGACUCACAAAGAAGAUAAAAUGGGUGAACGAGGACCGGUACGGCCGCCACUCGGACAUGAGGAUCACCCAUGUCCAUGUGCAA", "values": [
      {"measurement": "apparent Kd", "setting": "[1]", "result": 22.1, "unit": "nM"},
      {"measurement": "apparent Kd", "setting": "[2]", "result": 28.8, "unit": "nM"}
    ]}
  ]
}
